Source: ChEMBL document CHEMBL5653631, “A Potent and Selective ULK1 Inhibitor Suppresses Autophagy and Sensitizes Cancer Cells to Nutrient Stress” (iScience, 2018)
Activity calls are given as the source filed them. No cut-off for these calls is given here.

How the values were obtained:
U2OS = experiment: Inhibition of autophagy in human U2OS cells assessed as BafA1-induced LC3B-II accumulation upto 5 uM preincubated with compound for 3 hrs followed by BafA1 induction and measured after 1 hr by immunoblotting analysis; assay type: functional, cell-based; conditions: time 4.0 hrs
[1] = target: Serine/threonine-protein kinase PLK2 (Homo sapiens) (UniProt Q9NYY3); experiment: Inhibition of human recombinant PLK2 at 40 nM related to control ULK1
Sequence of Serine/threonine-protein kinase PLK2 (Homo sapiens) (Q9NYY3 whole entry, looked up): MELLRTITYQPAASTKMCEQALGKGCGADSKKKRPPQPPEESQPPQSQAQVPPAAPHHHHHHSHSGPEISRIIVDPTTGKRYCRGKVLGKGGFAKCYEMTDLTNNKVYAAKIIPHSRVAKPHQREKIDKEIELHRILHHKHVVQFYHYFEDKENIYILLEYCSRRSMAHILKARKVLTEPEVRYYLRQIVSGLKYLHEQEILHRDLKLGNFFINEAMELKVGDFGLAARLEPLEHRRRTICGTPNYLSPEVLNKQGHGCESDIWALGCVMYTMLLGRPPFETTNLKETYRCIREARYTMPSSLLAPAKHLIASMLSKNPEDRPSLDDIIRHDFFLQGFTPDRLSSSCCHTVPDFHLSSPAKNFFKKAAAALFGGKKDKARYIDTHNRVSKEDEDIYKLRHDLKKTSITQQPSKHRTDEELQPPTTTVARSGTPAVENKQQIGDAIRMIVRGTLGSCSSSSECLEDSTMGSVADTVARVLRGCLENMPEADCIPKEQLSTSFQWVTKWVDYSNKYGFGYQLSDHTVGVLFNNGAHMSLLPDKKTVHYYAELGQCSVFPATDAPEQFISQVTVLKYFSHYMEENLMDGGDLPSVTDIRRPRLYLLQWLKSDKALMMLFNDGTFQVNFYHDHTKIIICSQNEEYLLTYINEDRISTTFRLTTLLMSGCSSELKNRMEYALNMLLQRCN

[2] = target: T1, Serine/threonine-protein kinase Sgk3 (Homo sapiens) (UniProt Q96BR1); experiment: Inhibition of human recombinant SGK3 at 40 nM related to control ULK1
T1 sequence (whole entry): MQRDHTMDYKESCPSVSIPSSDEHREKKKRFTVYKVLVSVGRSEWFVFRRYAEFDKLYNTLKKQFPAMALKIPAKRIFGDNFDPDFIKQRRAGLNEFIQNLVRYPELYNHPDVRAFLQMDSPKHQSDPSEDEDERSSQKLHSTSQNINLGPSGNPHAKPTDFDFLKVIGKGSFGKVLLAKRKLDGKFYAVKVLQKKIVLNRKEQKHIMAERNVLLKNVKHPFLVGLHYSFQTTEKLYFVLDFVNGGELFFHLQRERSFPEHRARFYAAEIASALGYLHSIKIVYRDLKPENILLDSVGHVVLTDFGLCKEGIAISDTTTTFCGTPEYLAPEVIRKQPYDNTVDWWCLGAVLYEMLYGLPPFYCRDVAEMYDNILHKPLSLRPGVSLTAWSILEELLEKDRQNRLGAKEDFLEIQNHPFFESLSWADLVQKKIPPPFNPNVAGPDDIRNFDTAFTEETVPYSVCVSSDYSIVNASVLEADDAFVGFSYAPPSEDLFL

[3] = target: Receptor tyrosine-protein kinase erbB-2 (Homo sapiens) (UniProt P04626); experiment: Inhibition of human recombinant ErbB2 at 40 nM in presence of ATP by radiometric assay relative to control
[4] = target: Death-associated protein kinase 2 (Homo sapiens) (UniProt Q9UIK4); experiment: Inhibition of human recombinant DAPK2 at 40 nM in presence of ATP by radiometric assay relative to control
Sequence of Death-associated protein kinase 2 (Homo sapiens) (Q9UIK4 whole entry, looked up): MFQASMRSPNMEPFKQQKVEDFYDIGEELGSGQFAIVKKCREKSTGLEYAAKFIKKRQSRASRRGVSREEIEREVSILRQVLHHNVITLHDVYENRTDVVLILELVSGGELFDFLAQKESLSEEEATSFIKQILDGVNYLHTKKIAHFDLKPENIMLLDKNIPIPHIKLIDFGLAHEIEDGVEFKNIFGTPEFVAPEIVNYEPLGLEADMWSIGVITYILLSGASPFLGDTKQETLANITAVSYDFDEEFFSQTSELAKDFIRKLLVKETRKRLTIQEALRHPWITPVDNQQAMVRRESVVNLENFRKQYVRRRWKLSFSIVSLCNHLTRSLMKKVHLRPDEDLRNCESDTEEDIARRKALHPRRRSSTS

[5] = target: Serine-protein kinase ATM (Homo sapiens) (UniProt Q13315); experiment: Inhibition of human recombinant ATM at 500 nM in presence of ATP by radiometric assay relative to control
Sequence of Serine-protein kinase ATM (Homo sapiens) (Q13315 whole entry): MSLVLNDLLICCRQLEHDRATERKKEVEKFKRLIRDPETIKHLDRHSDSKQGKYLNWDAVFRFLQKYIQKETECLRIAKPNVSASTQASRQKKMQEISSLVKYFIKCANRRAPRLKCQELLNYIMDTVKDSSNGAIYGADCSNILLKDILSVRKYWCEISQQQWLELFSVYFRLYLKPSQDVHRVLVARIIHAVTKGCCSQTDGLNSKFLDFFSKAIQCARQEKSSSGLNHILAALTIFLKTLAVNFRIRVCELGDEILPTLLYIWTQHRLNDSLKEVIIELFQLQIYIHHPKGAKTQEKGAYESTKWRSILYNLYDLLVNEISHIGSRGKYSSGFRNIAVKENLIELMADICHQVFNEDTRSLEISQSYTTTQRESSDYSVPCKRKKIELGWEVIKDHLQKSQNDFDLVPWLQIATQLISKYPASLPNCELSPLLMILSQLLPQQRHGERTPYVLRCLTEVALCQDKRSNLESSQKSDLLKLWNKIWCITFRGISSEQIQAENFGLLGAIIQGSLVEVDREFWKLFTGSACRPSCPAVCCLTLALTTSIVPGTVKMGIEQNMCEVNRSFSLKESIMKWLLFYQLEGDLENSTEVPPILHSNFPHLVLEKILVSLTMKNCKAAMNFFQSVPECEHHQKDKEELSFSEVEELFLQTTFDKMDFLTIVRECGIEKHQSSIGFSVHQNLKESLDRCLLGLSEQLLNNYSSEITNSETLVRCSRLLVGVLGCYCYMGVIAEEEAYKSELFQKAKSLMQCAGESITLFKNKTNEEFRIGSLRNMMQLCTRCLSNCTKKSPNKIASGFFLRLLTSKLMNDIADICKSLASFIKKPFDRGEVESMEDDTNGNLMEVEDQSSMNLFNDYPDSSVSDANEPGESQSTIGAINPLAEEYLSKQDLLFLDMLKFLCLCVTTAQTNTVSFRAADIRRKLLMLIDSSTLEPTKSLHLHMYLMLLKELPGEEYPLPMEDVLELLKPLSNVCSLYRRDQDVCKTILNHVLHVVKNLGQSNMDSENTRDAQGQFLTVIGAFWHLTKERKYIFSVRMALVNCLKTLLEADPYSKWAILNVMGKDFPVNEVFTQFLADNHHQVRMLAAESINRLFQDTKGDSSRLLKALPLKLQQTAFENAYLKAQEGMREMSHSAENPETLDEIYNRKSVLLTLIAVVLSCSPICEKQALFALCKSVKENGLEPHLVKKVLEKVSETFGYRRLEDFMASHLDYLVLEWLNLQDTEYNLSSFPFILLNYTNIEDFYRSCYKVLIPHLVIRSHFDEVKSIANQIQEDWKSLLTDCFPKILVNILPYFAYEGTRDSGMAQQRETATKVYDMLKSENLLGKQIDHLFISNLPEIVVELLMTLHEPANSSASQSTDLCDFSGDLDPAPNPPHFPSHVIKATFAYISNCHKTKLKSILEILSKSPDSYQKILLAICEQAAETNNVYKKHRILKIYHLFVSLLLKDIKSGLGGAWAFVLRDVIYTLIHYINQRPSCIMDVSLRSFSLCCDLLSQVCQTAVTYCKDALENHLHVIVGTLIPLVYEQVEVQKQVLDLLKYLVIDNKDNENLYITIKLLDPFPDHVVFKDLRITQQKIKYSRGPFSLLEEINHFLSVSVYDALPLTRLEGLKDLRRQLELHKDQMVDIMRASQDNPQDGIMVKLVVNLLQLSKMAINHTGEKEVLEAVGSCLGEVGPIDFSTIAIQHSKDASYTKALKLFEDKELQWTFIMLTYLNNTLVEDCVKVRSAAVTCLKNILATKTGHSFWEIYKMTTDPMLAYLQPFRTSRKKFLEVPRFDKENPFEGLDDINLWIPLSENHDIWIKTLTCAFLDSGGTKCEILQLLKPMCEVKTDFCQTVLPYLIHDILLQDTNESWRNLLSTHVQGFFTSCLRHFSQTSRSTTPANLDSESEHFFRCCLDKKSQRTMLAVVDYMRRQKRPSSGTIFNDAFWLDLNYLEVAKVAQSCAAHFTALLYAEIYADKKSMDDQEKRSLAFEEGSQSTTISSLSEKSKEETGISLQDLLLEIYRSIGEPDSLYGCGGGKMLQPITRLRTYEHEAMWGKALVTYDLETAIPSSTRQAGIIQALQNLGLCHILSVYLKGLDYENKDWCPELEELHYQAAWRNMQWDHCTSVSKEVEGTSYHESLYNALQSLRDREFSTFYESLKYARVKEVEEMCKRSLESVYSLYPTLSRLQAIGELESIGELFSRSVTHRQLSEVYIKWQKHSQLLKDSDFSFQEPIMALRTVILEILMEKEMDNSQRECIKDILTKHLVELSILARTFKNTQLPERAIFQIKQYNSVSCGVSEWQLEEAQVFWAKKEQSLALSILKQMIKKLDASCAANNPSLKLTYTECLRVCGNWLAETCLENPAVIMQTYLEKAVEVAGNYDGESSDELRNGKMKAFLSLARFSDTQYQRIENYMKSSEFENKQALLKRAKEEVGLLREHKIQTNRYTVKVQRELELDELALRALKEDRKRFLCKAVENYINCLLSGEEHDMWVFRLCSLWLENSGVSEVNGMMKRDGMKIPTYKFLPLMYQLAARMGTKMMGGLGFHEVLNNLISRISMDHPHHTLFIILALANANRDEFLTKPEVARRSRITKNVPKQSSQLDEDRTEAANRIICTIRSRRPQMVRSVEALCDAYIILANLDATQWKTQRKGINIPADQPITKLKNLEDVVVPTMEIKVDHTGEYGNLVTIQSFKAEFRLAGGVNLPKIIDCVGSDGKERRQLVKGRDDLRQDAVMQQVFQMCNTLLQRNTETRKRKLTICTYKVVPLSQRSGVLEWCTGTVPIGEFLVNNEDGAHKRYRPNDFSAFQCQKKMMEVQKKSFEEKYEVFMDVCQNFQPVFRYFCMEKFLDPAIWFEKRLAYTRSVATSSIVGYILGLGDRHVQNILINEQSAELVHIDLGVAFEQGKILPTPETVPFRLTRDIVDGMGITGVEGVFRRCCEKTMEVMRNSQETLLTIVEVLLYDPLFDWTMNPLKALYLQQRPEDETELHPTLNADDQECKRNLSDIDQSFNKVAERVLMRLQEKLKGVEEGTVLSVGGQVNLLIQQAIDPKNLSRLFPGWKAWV
Summary of the method: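 Panel of 327 recombinant human kinases, each assayed in vitro by radiometric activity assay in duplicate at a single inhibitor concentration per compound, chosen with reference to its ULK1 inhibition. Activity remaining was expressed as percent of vehicle control, and percent inhibition was calculated as 100 minus percent activity remaining.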

[6] = target: T2, Mitogen-activated protein kinase kinase kinase 7 (Homo sapiens) (UniProt O43318); experiment: Inhibition of human recombinant TAK1 at 500 nM related to control ULK1
T2 sequence (whole entry): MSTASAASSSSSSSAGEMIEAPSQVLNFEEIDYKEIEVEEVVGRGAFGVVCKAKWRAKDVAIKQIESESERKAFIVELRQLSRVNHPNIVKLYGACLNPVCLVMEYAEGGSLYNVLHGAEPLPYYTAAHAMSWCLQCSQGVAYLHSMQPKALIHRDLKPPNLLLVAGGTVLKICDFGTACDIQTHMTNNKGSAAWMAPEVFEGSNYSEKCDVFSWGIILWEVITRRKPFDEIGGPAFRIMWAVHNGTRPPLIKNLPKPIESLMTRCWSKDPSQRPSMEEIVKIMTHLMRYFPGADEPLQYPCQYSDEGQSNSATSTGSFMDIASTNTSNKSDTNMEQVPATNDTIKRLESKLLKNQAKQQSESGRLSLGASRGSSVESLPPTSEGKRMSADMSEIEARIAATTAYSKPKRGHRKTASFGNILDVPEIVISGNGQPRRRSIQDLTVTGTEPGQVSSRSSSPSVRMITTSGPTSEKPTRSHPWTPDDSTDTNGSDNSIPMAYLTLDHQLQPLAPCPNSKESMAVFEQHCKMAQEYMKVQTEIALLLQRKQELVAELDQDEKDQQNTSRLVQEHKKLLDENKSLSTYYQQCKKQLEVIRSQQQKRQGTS

[7] = target: T3, Serine/threonine-protein kinase NLK (Homo sapiens) (UniProt Q9UBE8); experiment: Inhibition of human recombinant NLK at 15 nM related to control ULK1
T3 sequence (whole entry): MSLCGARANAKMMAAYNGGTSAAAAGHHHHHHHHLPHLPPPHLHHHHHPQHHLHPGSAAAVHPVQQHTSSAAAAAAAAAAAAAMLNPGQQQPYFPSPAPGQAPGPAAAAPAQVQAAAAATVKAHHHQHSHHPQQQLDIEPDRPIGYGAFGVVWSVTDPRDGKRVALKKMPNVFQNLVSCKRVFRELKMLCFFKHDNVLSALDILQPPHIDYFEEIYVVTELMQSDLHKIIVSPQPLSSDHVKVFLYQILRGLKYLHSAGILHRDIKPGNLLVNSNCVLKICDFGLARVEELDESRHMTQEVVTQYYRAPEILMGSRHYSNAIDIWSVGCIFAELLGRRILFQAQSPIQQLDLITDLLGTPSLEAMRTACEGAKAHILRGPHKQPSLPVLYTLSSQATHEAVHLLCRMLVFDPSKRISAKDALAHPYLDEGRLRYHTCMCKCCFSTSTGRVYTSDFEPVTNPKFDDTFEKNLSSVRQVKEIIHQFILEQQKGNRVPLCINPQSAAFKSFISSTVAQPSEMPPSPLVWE

[8] = target: Calcium/calmodulin-dependent protein kinase kinase 1 (Homo sapiens) (UniProt Q8N5S9); experiment: Inhibition of human recombinant CaMKK1 at 15 nM related to control ULK1
Sequence of Calcium/calmodulin-dependent protein kinase kinase 1 (Homo sapiens) (Q8N5S9 whole entry, looked up): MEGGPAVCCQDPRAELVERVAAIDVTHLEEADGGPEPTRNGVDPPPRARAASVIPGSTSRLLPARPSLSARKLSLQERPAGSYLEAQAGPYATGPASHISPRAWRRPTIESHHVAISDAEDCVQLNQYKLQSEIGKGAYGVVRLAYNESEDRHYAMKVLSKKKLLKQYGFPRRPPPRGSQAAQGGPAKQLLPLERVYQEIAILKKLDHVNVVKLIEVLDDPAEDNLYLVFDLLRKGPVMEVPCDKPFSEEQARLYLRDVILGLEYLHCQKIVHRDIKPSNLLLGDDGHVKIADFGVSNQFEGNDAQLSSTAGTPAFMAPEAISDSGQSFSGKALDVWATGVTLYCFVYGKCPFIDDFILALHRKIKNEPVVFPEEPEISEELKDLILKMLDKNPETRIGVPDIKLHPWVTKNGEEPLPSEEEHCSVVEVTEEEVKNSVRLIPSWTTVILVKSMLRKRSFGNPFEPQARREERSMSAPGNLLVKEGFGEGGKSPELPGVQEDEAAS

[9] = target: Cyclin-dependent kinase 13 (Homo sapiens) (UniProt Q14004); experiment: Inhibition of human recombinant CHED at 15 nM related to control ULK1

## O=C(N[C@@H](C1CC1)C(F)(F)F)c1cc(-c2cnn3cc(-c4ccc(F)cc4)cnc23)cs1
U2OS
  inhibition: Active
[1]
  fold change (FC): 0.04
[2]
  fold change (FC): 0
[3]
  inhibition: 0%
[4]
  inhibition: 0%

## CNC(=O)c1ccccc1Oc1nc(Nc2cc(OC)c(OC)c(OC)c2)ncc1Br
[5]
  inhibition: 2%
[6]
  fold change (FC): 0.03

## CC(C)[C@H](NC(=O)c1cc(-c2cnn3cc(-c4ccc(OCCN5CCCCC5)cc4)cnc23)cs1)C(F)(F)F
[7]
  fold change (FC): 0.1
[8]
  fold change (FC): 0
[9]
  fold change (FC): 0
